TPT1 inh: Candida albicans TPT1 enzyme inhibitors, primary screen, biochemical, fluorescence polarization. tRNA 2'-phosphotransferase TPT1 (Candida albicans SC5314). recombinant caTPT1, FP RNA substrate dephosphorylation. inhibition, % at 5 µM. 300,000 tested, 0.81% active;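 active = inhibition above the mean of all tested compounds plus 3 SD, set per screening campaign, cut at about 24% in these data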
NadD inh: inhibitors of S. aureus NadD, primary screen, biochemical, colorimetric, uHTS; purified NadD enzyme, colorimetric absorbance read-out; inhibition, % at 20 µM; 360,000 tested, 0.78% active; in the data active = inhibition above about 26%
CSN inh: inhibitors of CSN-mediated cullin deneddylation, primary screen, biochemical, fluorescence polarization, uHTS | AID 651999, 2013 | Purified CSN, SCF-Nedd8-OG deneddylation | COP9 signalosome complex subunit 5 (Homo sapiens), Q92905 | inhibition, % at 12.5 µM | 360,000 tested, 0.38% active;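 active = pattern-corrected inhibition above about 35%, with an unprinted fluorescence ratio check between 0.5 and 1.5, limit read from the data, passing the limit was not always enough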
Target sequence (Q92905 whole entry, looked up, one chain of several): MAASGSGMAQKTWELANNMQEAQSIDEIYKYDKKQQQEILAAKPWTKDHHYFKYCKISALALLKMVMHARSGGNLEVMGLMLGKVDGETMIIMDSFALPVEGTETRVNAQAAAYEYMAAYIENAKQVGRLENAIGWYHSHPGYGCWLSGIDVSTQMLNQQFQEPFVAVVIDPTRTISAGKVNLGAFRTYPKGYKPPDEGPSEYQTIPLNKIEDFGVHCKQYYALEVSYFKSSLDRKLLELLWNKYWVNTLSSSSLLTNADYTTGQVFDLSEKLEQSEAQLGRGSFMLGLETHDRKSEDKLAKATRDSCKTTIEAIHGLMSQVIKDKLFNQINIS
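Assay system: purified human Csn5 enzyme expressed in HEK293T cells; Input: 0.24 nM Csn5 enzyme, final concentration; Reagent: 10 nM SCFSkp2-Nedd8OG; Compound dosing: 12.5 µM single point; Times: reaction 90 min, room temperature; Technique: fluorescence polarization readout.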
Rpn11 block: Rpn11 (PSMD14) deubiquitinase inhibitors, primary screen, biochemical, fluorescence polarization, uHTS. 26S proteasome non-ATPase regulatory subunit 14 (Homo sapiens), O00487. human 26S proteasome, Ub4-pepOG fluorescence polarization; 20S core pre-blocked with epoxomicin. inhibition, % at 20 µM. 360,000 tested, 0.59% active. AID 588493, 2011;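 active = inhibition at 20 µM, scaled to each plate's controls, above about 33%, limit read from the data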
Target sequence (O00487 whole entry, looked up): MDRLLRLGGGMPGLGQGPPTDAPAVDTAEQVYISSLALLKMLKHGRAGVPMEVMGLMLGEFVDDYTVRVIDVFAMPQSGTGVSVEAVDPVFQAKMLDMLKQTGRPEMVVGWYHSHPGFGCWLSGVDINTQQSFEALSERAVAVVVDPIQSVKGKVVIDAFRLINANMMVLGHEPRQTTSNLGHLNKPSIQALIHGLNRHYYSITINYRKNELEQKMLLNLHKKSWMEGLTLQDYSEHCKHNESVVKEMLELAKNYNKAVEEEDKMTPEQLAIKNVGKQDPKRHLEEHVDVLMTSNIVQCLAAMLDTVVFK
HNF4A DNA FP: change in binding of human HNF4A to DNA, primary screen, biochemical, fluorescence polarization, FITC-DNA. Hepatocyte nuclear factor 4-alpha (Homo sapiens), P41235. 1 h. activity change, % at 10 µM. 360,000 tested, 0.3% active; in the data active = activity change above about 30%, passing the limit was not always enough
PP1 counter: PP1-alpha phosphatase inhibitors, primary screen, counter-screen for PP5 inhibitor project, biochemical, fluorescence, OMFP substrate, single point; Serine/threonine-protein phosphatase PP1-alpha catalytic subunit (Homo sapiens), P62136; purified PP1alpha; inhibition, % at 6.7 µM; 320,000 tested, 0.9% active; AID 2235, 2010;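 active = inhibition above the mean inhibition of all tested compounds plus 3 SD, computed separately for each screening campaign, cut at about 15% in these data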
NadD conf: inhibitors of S. aureus NadD, confirmation, biochemical, colorimetric, single concentration; shares compounds with NadD inh; purified S. aureus NadD, colorimetric enzyme assay; inhibition, % at 20 µM; 2,000 tested, 13% active; in the data active = inhibition mostly above about 42%, no sharp cut-off; inactive = mostly below about 42%
Each line names hits and unclear results; the compound was inactive in the other large screens (follow-up assays come after a bar, where shown). Sampled rows, rich in hits. Any-hit rate of the full collection: about 2.7%.

COc1cc(OC)cc(-c2c(C#Cc3ccsc3)c3cc(-c4cccc5[nH]cc(C=O)c45)ccc3n2C)c1	NadD inh 45.8 (no result: TPT1 inh, PP1 counter) | NadD conf inactive
COc1ccccc1C(=O)N1CCN(C(=O)[C@H]2O[C@@H](n3ccc(=O)[nH]c3=O)[C@H](O)[C@@H]2O)CC1	none (no result: TPT1 inh, PP1 counter)
Cc1cc(CNC(=O)c2cccc3c2C(=O)c2ccc(-c4ccc(F)cc4OCc4ccccc4)cc2S3(=O)=O)c(C(F)(F)F)o1	NadD inh 52 (no result: TPT1 inh, PP1 counter) | NadD conf inactive
CCOc1cc(/C=C(/C#N)c2nc3ccccc3[nH]2)ccc1Oc1ccc([N+](=O)[O-])cn1	NadD inh 54.2 | NadD conf inactive
CCN(CC)C(=O)[C@H]1C[C@H](CC(=O)NC/C=C(\C)CCC=C(C)C)C(=O)N2CCc3c([nH]c4cc(CCC(=O)N(C)C)ccc34)[C@]12C	none (no result: TPT1 inh, PP1 counter)
COc1ccc(CCNC(=O)c2nn(C)c3c2CS(=O)(=O)c2ccccc2-3)c(OC)c1	none
Cc1cccc(N2CCN(C(=O)Cn3nc(C)n4cccc4c3=O)CC2C)c1 (centres undefined)	none
O=C1c2ccc(-c3ccc(F)cc3OCc3ccccc3)cc2S(=O)(=O)c2cccc(C(=O)N3CCN(c4ncc(Cl)cc4Cl)CC3)c21	NadD inh 61 (no result: TPT1 inh, PP1 counter) | NadD conf inactive
COCc1cccc(-c2csc(C(C)(NC(C)=O)c3ccccc3)n2)c1 (centres undefined)	none (no result: TPT1 inh, PP1 counter)
COc1cc(OC)cc(C2=Cc3ccccc3C(CC(=O)c3ccco3)N2c2ccc(-c3cccnc3)cc2)c1 (centres undefined)	NadD inh 34.9 (no result: TPT1 inh, Rpn11 block, PP1 counter) | NadD conf inactive
Cc1cscc1-c1ccc(C(=O)Nc2c(C)cccc2C)o1	NadD inh 30.7 (no result: TPT1 inh, PP1 counter) | NadD conf inactive
COc1ccc(NC(=O)CN(C)C(=O)c2c(C)nn(Cc3ccc(C)cc3)c2Cl)cc1	none (no result: TPT1 inh)
O=C1c2ccc(-c3ccc(Cl)c(C(F)(F)F)c3)cc2S(=O)(=O)c2cccc(C(=O)N3CCN(c4ncc(Br)cn4)CC3)c21	NadD inh 52 (no result: TPT1 inh, PP1 counter) | NadD conf inactive
CCCCN(C(=O)COC(=O)c1ccc(C=O)cc1)c1c(N)n(CCC)c(=O)[nH]c1=O	none (no result: TPT1 inh)
CCOc1ccccc1Nc1nc(-c2sc(NC(=O)c3cccc(Cl)c3)nc2C)cs1	NadD inh 55.3 | NadD conf inactive
Cn1cc(/C=C(\C#N)C(=O)Nc2ncc(Cc3ccc(Cl)cc3)s2)c2ccccc21	NadD inh 30.6 | NadD conf inactive
Cc1[nH]c2ccccc2c1/C=N/n1cnnc1	none
O=C(COC(=O)COc1cccc(C(F)(F)F)c1)NC1CCCC1	none
O=C(/C=C/c1ccc(Cl)c([N+](=O)[O-])c1)Nc1ccc(N2CCCC2)cc1	NadD inh 42 | NadD conf inactive
COc1ccc(N=C2C(=Nc3ccc(OC)cc3)N(c3ccc(OC)cc3)C(=S)N2c2ccccc2)cc1	NadD inh 30 | NadD conf inactive
COCCn1c(C)cc(C2=NNC(=Nc3ccccc3F)SC2)c1C	NadD inh 38.1 | NadD conf inactive
N#CCCN(CCC#N)S(=O)(=O)c1ccc(C(=O)Nc2nc(-c3ccccc3)c(C(=O)c3ccccc3)s2)cc1	NadD inh 36 | NadD conf inactive
N#Cc1cccnc1N1CCN(C(=O)c2cccc3c2C(=O)c2ccc(-c4ccc(F)cc4OCc4ccccc4)cc2S3(=O)=O)CC1	NadD inh 31 (no result: TPT1 inh, PP1 counter) | NadD conf inactive
O=C(c1ccc2c(c1)[nH]c(=S)n1c3ccccc3nc21)N1CCN(c2cccc(Cl)c2)CC1	NadD inh 39 | NadD conf inactive
Cc1ccc(CC(=O)NNC(=O)c2ccncc2)cc1C	none
Cc1sc2ncnc(SCC(=O)NC(C)(C)C)c2c1C	none
Cc1ccc(NC(=O)C2CCCN2C(=O)Oc2ccccc2)cc1 (centres undefined)	none
CCOc1ccc(C(=O)Nc2cccc(-c3cc4ccccc4oc3=O)c2)cc1[N+](=O)[O-]	NadD inh 36 | NadD conf inactive
Cc1ccc(F)cc1NC(=O)COC(=O)COc1ccc(C#N)cc1	none
O=C(O)CN1C(=O)/C(=C\c2ccccc2OCc2ccc(Cl)cc2)SC1=S	none
O=c1c2ccccc2sn1-c1ccc(S(=O)(=O)N2CCCCC2)cc1	NadD inh 31.3 | NadD conf inactive
O=C(C[N+]12CC[N+](CC(=O)c3ccc(F)cc3)(CC1)CC2)c1ccc(F)cc1	none
Cc1ccccc1NC(=O)Cc1nnc(SCC(=O)NC2=NCCS2)n1C	none
O=C(C1=C(O)C(=O)N(c2ncccn2)C1c1ccc(Cl)cc1)c1ccco1 (centres undefined)	none
COc1ccc(O)c(C(=O)c2cc(C(=O)NCCc3ccccc3)c(=O)n(CCc3ccccc3)c2)c1	none
N/C(=N\c1nc(CSc2nnnn2-c2ccccc2)cc(=O)[nH]1)Nc1ccccc1	none (no result: NadD inh, CSN inh, Rpn11 block, HNF4A DNA FP)
C=CCc1c(C)[nH]c(=S)c(C#N)c1C	NadD inh 33.5 | NadD conf inactive
CCOc1ccc(CCN2C(=S)N([C@@H](Cc3ccccc3)CN3CCCC3CN3C(=S)NC[C@@H]3Cc3ccccc3)C[C@@H]2Cc2ccc(O)cc2)cc1 (some centres undefined)	NadD inh 50 (no result: TPT1 inh, Rpn11 block, PP1 counter) | NadD conf inactive
CC(C)(C)c1ccc(Oc2cccc(C3CC(=O)C(C4NCCc5ccccc54)C(=O)C3n3cncn3)c2)cc1 (centres undefined)	NadD inh 40.5 | NadD conf inactive
COC(=O)c1ccc(N2C(c3cc(OC)cc(OC)c3)=Cc3ccc(-c4cccnc4)cc3C2CC(=O)C2CC2)cc1 (centres undefined)	NadD inh 32.1 (no result: TPT1 inh, Rpn11 block, PP1 counter) | NadD conf inactive
Cc1nn(Cc2ccc(Cl)c(Cl)c2)c(C)c1NC(=O)c1cn(-c2ccccc2)nc1-c1ccccc1	NadD inh 33 | NadD conf inactive
CNc1ccc(-c2cccc(C#N)c2)cn1	none (no result: TPT1 inh, PP1 counter)
Cc1cccc(NC(=O)CN(C)C(=O)C2CCCC2)c1C	none (no result: TPT1 inh)

Compound activity: PubChem BioAssay, several laboratories
